# Where two headings read alike, the source gives them in different places.
# Experiments:
# MDA-MB-231 = experiment: Cytotoxicity assay; format: cell-based; details: read-out: IC50 (50% inhibitory concentration), MDA-MB-231; human breast cancer, 48 hours, 1% FBS, mean ± SD
# In short: (§1)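 Cells grown at 37 °C, 5% CO2 with 10% FBS (HepG2.2.15 in DMEM; MDA-MB-231 in DMEM/F12 1:1) and trypsinised and trypan blue-counted 24 h before. Seeded at 2.5 × 10^3 per well overnight, then exposed in quadruplicate to 100–6.25 μM plus 0 μM in 1% FBS medium for 48 h. Crystal violet stain, water wash, SDS solubilisation, A595. IC50 from linear regression of concentration against inhibition rate.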
# MCF-7 = experiment: Cytotoxicity assay; format: cell-based, human; details: read-out: IC50 (50% inhibitory concentration), MCF-7
# In short: (§2)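 HepG2 cells (DMEM) or MCF-7 cells (RPMI-1640), each with 10% FBS, at 37 °C and 5% CO2. Cells were trypsinised, counted by trypan blue and seeded at 2.5 × 10^3 cells/well overnight. Test compound at 100, 50, 25, 12.5, 6.25 and 0 μM in 1% FBS medium, quadruplicate, 48 h. Adherent cells stained with 0.02% crystal violet, washed with water, dye dissolved in 1% SDS, A595. IC50 by linear regression of concentration against inhibition rate.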
# HEPG2 = experiment: Cytotoxicity assay; format: cell-based, human; details: read-out: IC50 (50% inhibitory concentration), HEPG2
# In short: as §2
# HEPG2.2.15 = experiment: Cytotoxicity assay; format: cell-based; details: read-out: IC50 (50% inhibitory concentration), HEPG2.2.15; human hepatocellular carcinoma, HBV transformed, 48 hours, 1% FBS, mean ± SD
# In short: as §1
# SARS-CoV-2 3CL protease = SARS-CoV-2 3CL protease (Severe acute respiratory syndrome coronavirus 2, UniProt P0DTD1); experiment: In vitro inhibitory activity assay of 3CL protease; format: biochemical; details: read-out: inhibitory activity against 3CL protease
# [1] = human breast cancer, 48 hours, 1% FBS, mean ± SD
# [2] = human hepatocellular carcinoma, 48 hours, 1% FBS, mean ± SD
Molecule,IC50 (MDA-MB-231) [µM],IC50 (MCF-7; [1]) [µM],IC50 (HEPG2; [2]) [µM],IC50 (HEPG2.2.15) [µM],"IC50 (MCF-7; Homo sapiens, MCF7, 48 h) [µM]",inhibition at 50 µM (SARS-CoV-2 3CL protease) [%],"IC50 (HEPG2; Homo sapiens, HepG2, 48 h) [µM]"
3-(((1-(2-Hydroxyethyl)-5-nitro-1H-benzo[d]imidazole-2-yl)methyl)thio)-2-(pyridin-3-ylmethyl)isoquinolin-1(2H)-one [9c],> 100,> 100,> 100,> 100,,,
3-(((1H-Benzo[d]imidazole-2-yl)methyl)thio)-2-(pyridin-3-ylmethyl)isoquinolin-1(2H)-one [9a],> 100,> 100,> 100,> 100,,,
"O=C(Cn1cnc2ccccc2c1=O)Nc1ccc(O)cc1[N+](=O)[O-] [4a, N-(4-Hydroxy-2-nitrophenyl)-2-(4-oxoquinazolin-3(4H)-yl)acetamide]",,,,,> 100,> 50,> 100
"O=C(Cn1cnc2ccccc2c1=O)Nc1cc(Cl)ccc1O [4b, N-(5-Chloro-2-hydroxyphenyl)-2-(4-oxoquinazolin-3(4H)-yl)acetamide]",,,,,> 100,,> 100
"COc1ccc(NC(=O)Cn2cnc3ccccc3c2=O)c([N+](=O)[O-])c1 [4c, N-(4-methoxy-2-nitrophenyl)-2-(4-oxoquinazolin-3(4H)-yl)acetamide]",,,,,> 100,> 50,> 100
"Cc1ccc(NC(=O)Cn2cnc3ccccc3c2=O)c(O)c1 [4d, N-(2-Hydroxy-4-methylphenyl)-2-(4-oxoquinazolin-3(4H)-yl)acetamide]",,,,,> 100,,> 100
"O=C(Cn1cnc2ccccc2c1=O)Nc1ccccc1O [4e, N-(2-Hydroxyphenyl)-2-(4-oxoquinazolin-3(4H)-yl)acetamide]",,,,,> 100,,54.9 ± 15.2
"O=C(Cn1cnc2ccccc2c1=O)Nc1ncccc1O [4f, N-(3-Hydroxypyridin-2-yl)-2-(4-oxoquinazolin-3(4H)-yl)acetamide]",,,,,> 100,,> 100
"COc1ccc(NC(=O)Cn2cnc3ccccc3c2=O)c(N)c1 [4g, N-(2-Amino-4-methoxyphenyl)-2-(4-oxoquinazolin-3(4H)-yl)acetamide]",,,,,> 100,,> 100
"O=C(Cn1cnc2ccccc2c1=O)NCc1cccnc1 [4h, 2-(4-Oxoquinazolin-3(4H)-yl)-N-(pyridin-3-ylmethyl)acetamide]",,,,,58.2 ± 8.04,,51.4 ± 10.2
"O=C(Cn1cnc2ccccc2c1=O)Nc1nccs1 [4i, 2-(4-Oxoquinazolin-3(4H)-yl)-N-(thiazol-2-yl)acetamide]",,,,,> 100,,47.7 ± 16.2
"O=c1c2ccccc2nc(S)n1Cc1cccnc1 [compound 5, 2-Mercapto-3-(pyridin-3-ylmethyl)quinazolin-4(3H)-one]",,,,,> 100,,> 100

# Source: article PMC11500731 (RSC Advances, 2024)
